Results from ChEMBL document CHEMBL3588802, “Thiol activated prodrugs of sulfur dioxide (SO2) as MRSA inhibitors” (Bioorg Med Chem Lett, 2015).
Converted amounts (≈) assume the structure as drawn. The source made the active and inactive calls. The rule behind the calls is not given here.

Tests used:
Staphylococcus aureus [1] = test: Antibacterial activity against methicillin-sensitive Staphylococcus aureus after 18 to 20 hrs by microbroth dilution method; type: functional
Enterococcus faecalis = test: Antibacterial activity against Enterococcus faecalis after 18 to 20 hrs by microbroth dilution method; type: functional
Escherichia coli = test: Antibacterial activity against Escherichia coli after 18 to 20 hrs by microbroth dilution method; type: functional
Staphylococcus aureus [2] = test: Antibacterial activity against methicillin-resistant Staphylococcus aureus after 18 to 20 hrs by microbroth dilution method; type: functional
Staphylococcus aureus [3] = test: Induction of intracellular thiol depletion in Staphylococcus aureus after 60 mins by monobromobimane-based fluorescence assay relative to control
Staphylococcus aureus [4] = test: Antibacterial activity against patient-derived methicillin-resistant Staphylococcus aureus 7419 after 18 to 20 hrs by microbroth dilution method; type: functional
Outline: (§1)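 Patient-derived MRSA clinical isolates from the Department of Microbiology, Nizam's Institute of Medical Sciences, Hyderabad. MIC determined by broth dilution.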

Staphylococcus aureus [5] = test: Antibacterial activity against patient-derived methicillin-resistant Staphylococcus aureus B19506 after 18 to 20 hrs by microbroth dilution method; type: functional; outline: as §1
Staphylococcus aureus [6] = test: Antibacterial activity against patient-derived methicillin-resistant Staphylococcus aureus 7425 after 18 to 20 hrs by microbroth dilution method; type: functional; outline: as §1
Staphylococcus aureus [7] = test: Antibacterial activity against patient-derived methicillin-resistant Staphylococcus aureus 7386 after 18 to 20 hrs by microbroth dilution method; type: functional; outline: as §1
Staphylococcus aureus [8] = test: Antibacterial activity against patient-derived methicillin-resistant Staphylococcus aureus K1 after 18 to 20 hrs by microbroth dilution method; type: functional; outline: as §1
Staphylococcus aureus [9] = test: Induction of intracellular thiol depletion in Staphylococcus aureus after 60 mins by monobromobimane-based fluorescence assay relative to control; type: functional, organism-based
Staphylococcus aureus [10] = test: Induction of intracellular oxidative species generation in methicillin-sensitive Staphylococcus aureus 29213 at 0.5 to 8 ug/ml after 1 hr by DCFH2-DA dye-based fluorescence assay; type: functional, organism-based
Outline: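 Intracellular oxidative species in S. aureus are read as fluorescence of 2,7-dichlorodihydrofluorescein-diacetate (DCFH2-DA) after exposure to compound.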

[11] = Cytotoxicity against human A549 cells after 72 hrs by MTT assay; type: cell-based
[12] = Selectivity index, ratio of GI50 for human A549 cells to MIC for Staphylococcus aureus
Outline: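 Selectivity index calculated as GI50 in A549 lung carcinoma cells divided by MIC.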

| SMILES | MIC (Staphylococcus aureus [1]) | MIC (Enterococcus faecalis) | MIC (Escherichia coli) | MIC (Staphylococcus aureus [2]) | also measured |
| --- | --- | --- | --- | --- | --- |
| C#CCN(c1ccccc1OC)S(=O)(=O)c1ccc([N+](=O)[O-])cc1[N+](=O)[O-] | 4 µg/mL (≈ 10.2 µM) | 8 µg/mL (≈ 20.4 µM) | > 32 µg/mL | 8 µg/mL (≈ 20.4 µM) |  |
| C#CCN(Cc1cccc(OC)c1)S(=O)(=O)c1ccc([N+](=O)[O-])cc1[N+](=O)[O-] | 16 µg/mL (≈ 39.5 µM) |  |  |  |  |
| COc1ccc(CN(CCCN(Cc2ccccc2)S(=O)(=O)c2ccc([N+](=O)[O-])cc2[N+](=O)[O-])S(=O)(=O)c2ccc([N+](=O)[O-])cc2[N+](=O)[O-])cc1 | > 32 µg/mL | > 32 µg/mL | > 32 µg/mL |  |  |
| COc1cccc(NS(=O)(=O)c2ccc([N+](=O)[O-])cc2[N+](=O)[O-])c1 | 16 µg/mL (≈ 45.3 µM) | > 32 µg/mL | > 32 µg/mL | 32 µg/mL (≈ 90.6 µM) |  |
| O=[N+]([O-])c1ccc(S(=O)(=O)Nc2ccccc2)c([N+](=O)[O-])c1 | 8 µg/mL (≈ 24.7 µM) |  |  |  |  |
| COc1cccc(N(CCCN(Cc2ccccc2)S(=O)(=O)c2ccc([N+](=O)[O-])cc2[N+](=O)[O-])S(=O)(=O)c2ccc([N+](=O)[O-])cc2[N+](=O)[O-])c1 | > 32 µg/mL |  |  |  |  |
| C#CCN(Cc1ccccc1)S(=O)(=O)c1ccc([N+](=O)[O-])cc1[N+](=O)[O-] | 4 µg/mL (≈ 10.7 µM) | 16 µg/mL (≈ 42.6 µM) | > 32 µg/mL | 4 µg/mL (≈ 10.7 µM) |  |
| COc1ccc(NS(=O)(=O)c2ccc([N+](=O)[O-])cc2[N+](=O)[O-])cc1 | > 16 µg/mL |  |  |  |  |
| CCCCN(c1ccccc1OC)S(=O)(=O)c1ccc([N+](=O)[O-])cc1[N+](=O)[O-] | > 32 µg/mL | > 32 µg/mL | > 32 µg/mL |  |  |
| N#Cc1ccc(NS(=O)(=O)c2ccc([N+](=O)[O-])cc2[N+](=O)[O-])cc1 | > 16 µg/mL |  |  |  |  |
| C#CCN(CC)S(=O)(=O)c1ccc([N+](=O)[O-])cc1[N+](=O)[O-] | 16 µg/mL (≈ 51.1 µM) | > 32 µg/mL | > 32 µg/mL | 16 µg/mL (≈ 51.1 µM) | Activity (Staphylococcus aureus [3]): inactive |
| C=CCN(c1cccc(OC)c1)S(=O)(=O)c1ccc([N+](=O)[O-])cc1[N+](=O)[O-] | 8 µg/mL (≈ 20.3 µM) | 16 µg/mL (≈ 40.7 µM) | > 32 µg/mL | 8 µg/mL (≈ 20.3 µM) |  |
| COc1ccc(CNS(=O)(=O)c2ccc([N+](=O)[O-])cc2[N+](=O)[O-])cc1 | > 16 µg/mL |  |  |  |  |
| CCCN(c1ccccc1OC)S(=O)(=O)c1ccc([N+](=O)[O-])cc1[N+](=O)[O-] | > 32 µg/mL | > 32 µg/mL | > 32 µg/mL |  |  |
| NC[C@H]1O[C@H](O[C@H]2[C@H](O)[C@@H](O[C@H]3O[C@H](CO)[C@@H](O)[C@H](N)[C@H]3O)[C@H](N)C[C@@H]2N)[C@H](N)C[C@@H]1O [TOBRAMYCIN] |  |  |  | > 32 µg/mL | MIC (Staphylococcus aureus [4]): > 32 µg/mL; MIC (Staphylococcus aureus [5]): > 32 µg/mL; MIC (Staphylococcus aureus [6]): 1 µg/mL (≈ 2.14 µM); MIC (Staphylococcus aureus [7]): > 32 µg/mL; MIC (Staphylococcus aureus [8]): 8 µg/mL (≈ 17.1 µM) |
| CCN(c1cccc(OC)c1)S(=O)(=O)c1ccc([N+](=O)[O-])cc1[N+](=O)[O-] | 8 µg/mL (≈ 21 µM) | 8 µg/mL (≈ 21 µM) | > 32 µg/mL | 8 µg/mL (≈ 21 µM) |  |
| CN(Cc1ccccc1)S(=O)(=O)c1ccc([N+](=O)[O-])cc1[N+](=O)[O-] | 8 µg/mL (≈ 22.8 µM) |  |  |  |  |
| CCN1C(=O)C=CC1=O |  |  |  |  | Activity (Staphylococcus aureus [3]): Active |
| O=[N+]([O-])c1ccc(S(=O)(=O)N(CCCO)Cc2ccccc2)c([N+](=O)[O-])c1 | 16 µg/mL (≈ 40.5 µM) | 32 µg/mL (≈ 80.9 µM) | > 32 µg/mL | 8 µg/mL (≈ 20.2 µM) |  |
| CC(=O)NC[C@H]1CN(c2ccc(N3CCOCC3)c(F)c2)C(=O)O1 [LINEZOLID] |  |  |  | 1 µg/mL (≈ 2.96 µM) |  |

| SMILES | MIC (Staphylococcus aureus [1]) | MIC (Enterococcus faecalis) | MIC (Escherichia coli) | MIC (Staphylococcus aureus [2]) | also measured |
| --- | --- | --- | --- | --- | --- |
| O=[N+]([O-])c1ccc(S(=O)(=O)Nc2ccc(F)cc2)c([N+](=O)[O-])c1 | 16 µg/mL (≈ 46.9 µM) |  |  |  |  |
| COc1ccccc1CN(CCCN(Cc1ccccc1)S(=O)(=O)c1ccc([N+](=O)[O-])cc1[N+](=O)[O-])S(=O)(=O)c1ccc([N+](=O)[O-])cc1[N+](=O)[O-] | > 32 µg/mL | > 32 µg/mL | > 32 µg/mL |  |  |
| O=[N+]([O-])c1ccc(S(=O)(=O)NCc2ccccc2)c([N+](=O)[O-])c1 | > 16 µg/mL |  |  |  |  |
| C#CCN(c1cccc(OC)c1)S(=O)(=O)c1ccc([N+](=O)[O-])cc1[N+](=O)[O-] | 4 µg/mL (≈ 10.2 µM) | 8 µg/mL (≈ 20.4 µM) | > 32 µg/mL | 4 µg/mL (≈ 10.2 µM) | Activity (Staphylococcus aureus [9]): Dose-dependent effect; Activity (Staphylococcus aureus [10]): Active; GI50 at 72 h [11]: 27 µM; Selectivity Index [12]: 5.2; MIC (Staphylococcus aureus [4]): 4 µg/mL (≈ 10.2 µM); MIC (Staphylococcus aureus [5]): 2 µg/mL (≈ 5.11 µM); MIC (Staphylococcus aureus [6]): 2 µg/mL (≈ 5.11 µM); MIC (Staphylococcus aureus [7]): 2 µg/mL (≈ 5.11 µM); MIC (Staphylococcus aureus [8]): 4 µg/mL (≈ 10.2 µM) |
| C=CCN(c1ccccc1OC)S(=O)(=O)c1ccc([N+](=O)[O-])cc1[N+](=O)[O-] | 8 µg/mL (≈ 20.3 µM) | > 32 µg/mL | > 32 µg/mL | 4 µg/mL (≈ 10.2 µM) |  |
| CCN(c1ccccc1OC)S(=O)(=O)c1ccc([N+](=O)[O-])cc1[N+](=O)[O-] | 8 µg/mL (≈ 21 µM) | > 32 µg/mL | > 32 µg/mL | 8 µg/mL (≈ 21 µM) |  |
| C#CCN(C)S(=O)(=O)c1ccc([N+](=O)[O-])cc1[N+](=O)[O-] | 8 µg/mL (≈ 26.7 µM) | > 32 µg/mL | > 32 µg/mL | 8 µg/mL (≈ 26.7 µM) |  |
| O=[N+]([O-])c1ccc(S(=O)(=O)N(CCCN(c2ccccc2F)S(=O)(=O)c2ccc([N+](=O)[O-])cc2[N+](=O)[O-])Cc2ccccc2)c([N+](=O)[O-])c1 | > 32 µg/mL |  |  |  |  |
| COc1ccc(CN(CCCN(Cc2ccccc2)S(=O)(=O)c2ccc([N+](=O)[O-])cc2[N+](=O)[O-])S(=O)(=O)c2ccc([N+](=O)[O-])cc2[N+](=O)[O-])c(OC)c1 | > 16 µg/mL | > 32 µg/mL | > 32 µg/mL | > 32 µg/mL | Activity (Staphylococcus aureus [3]): inactive |
| O=[N+]([O-])c1ccc(S(=O)(=O)N(CCCN(c2ccccc2)S(=O)(=O)c2ccc([N+](=O)[O-])cc2[N+](=O)[O-])Cc2ccccc2)c([N+](=O)[O-])c1 | > 16 µg/mL |  |  |  |  |
| C#CCN(Cc1ccc(OC)cc1)S(=O)(=O)c1ccc([N+](=O)[O-])cc1[N+](=O)[O-] | 8 µg/mL (≈ 19.7 µM) | 16 µg/mL (≈ 39.5 µM) | > 32 µg/mL | 8 µg/mL (≈ 19.7 µM) |  |
| O=C(O)c1cn(C2CC2)c2cc(N3CCNCC3)c(F)cc2c1=O [CIPROFLOXACIN] |  |  | ≤ 0.00075 µg/mL | 0.25 µg/mL (≈ 0.754 µM) | MIC (Staphylococcus aureus [4]): > 4 µg/mL; MIC (Staphylococcus aureus [5]): 32 µg/mL (≈ 96.6 µM); MIC (Staphylococcus aureus [6]): > 4 µg/mL; MIC (Staphylococcus aureus [7]): > 4 µg/mL; MIC (Staphylococcus aureus [8]): 0.5 µg/mL (≈ 1.51 µM) |
| COc1ccc(N(CCCN(Cc2ccccc2)S(=O)(=O)c2ccc([N+](=O)[O-])cc2[N+](=O)[O-])S(=O)(=O)c2ccc([N+](=O)[O-])cc2[N+](=O)[O-])cc1 | > 32 µg/mL |  |  |  |  |
| COc1cccc(N(C)S(=O)(=O)c2ccc([N+](=O)[O-])cc2[N+](=O)[O-])c1 | 8 µg/mL (≈ 21.8 µM) | 8 µg/mL (≈ 21.8 µM) | > 32 µg/mL | 4 µg/mL (≈ 10.9 µM) |  |
| O=[N+]([O-])c1ccc(S(=O)(=O)N(CCCN(Cc2ccccc2)S(=O)(=O)c2ccc([N+](=O)[O-])cc2[N+](=O)[O-])Cc2ccccc2)c([N+](=O)[O-])c1 | > 16 µg/mL |  |  |  |  |
| COc1ccccc1N(Cc1ccccc1)S(=O)(=O)c1ccc([N+](=O)[O-])cc1[N+](=O)[O-] | > 32 µg/mL | > 32 µg/mL | > 32 µg/mL |  |  |
| COc1ccccc1N(C)S(=O)(=O)c1ccc([N+](=O)[O-])cc1[N+](=O)[O-] | 16 µg/mL (≈ 43.6 µM) | 16 µg/mL (≈ 43.6 µM) | > 32 µg/mL | 16 µg/mL (≈ 43.6 µM) |  |
| C[C@@H](O)[C@H]1C(=O)N2C(C(=O)O)=C(S[C@@H]3CN[C@H](C(=O)N(C)C)C3)[C@H](C)[C@H]12 [MEROPENEM] |  |  |  | 16 µg/mL (≈ 41.7 µM) | MIC (Staphylococcus aureus [4]): 16 µg/mL (≈ 41.7 µM); MIC (Staphylococcus aureus [5]): 1 µg/mL (≈ 2.61 µM); MIC (Staphylococcus aureus [6]): 4 µg/mL (≈ 10.4 µM); MIC (Staphylococcus aureus [7]): > 32 µg/mL; MIC (Staphylococcus aureus [8]): 0.5 µg/mL (≈ 1.3 µM) |
| COc1ccccc1N(CCCN(Cc1ccccc1)S(=O)(=O)c1ccc([N+](=O)[O-])cc1[N+](=O)[O-])S(=O)(=O)c1ccc([N+](=O)[O-])cc1[N+](=O)[O-] | > 32 µg/mL |  |  |  |  |
| COc1ccccc1NS(=O)(=O)c1ccc([N+](=O)[O-])cc1[N+](=O)[O-] | 8 µg/mL (≈ 22.6 µM) | 16 µg/mL (≈ 45.3 µM) | > 32 µg/mL | 8 µg/mL (≈ 22.6 µM) |  |
